Source: PubChem BioAssay (several laboratories)
Shown are actives, neighbours in structure and some others; about 2.6% of the full set was active somewhere.
SENP1 FRET inh: human SENP1 catalytic domain inhibitors, primary screen, biochemical, FRET, uHTS. 360,000 compounds, 0.21% hits. Sentrin-specific protease 1 (Homo sapiens), Q9P0U3. AID 624204, 2012. recombinant SENP1 catalytic domain, CyPet-SUMO1-YPet FRET cleavage. inhibition, % at 10 µM;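 active = inhibition at least 30% at 10 µM, raw YFP signal under a set limit, fluorescence ratio 0.5 to 1.5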
Target sequence (Q9P0U3 419-644 limits assumed): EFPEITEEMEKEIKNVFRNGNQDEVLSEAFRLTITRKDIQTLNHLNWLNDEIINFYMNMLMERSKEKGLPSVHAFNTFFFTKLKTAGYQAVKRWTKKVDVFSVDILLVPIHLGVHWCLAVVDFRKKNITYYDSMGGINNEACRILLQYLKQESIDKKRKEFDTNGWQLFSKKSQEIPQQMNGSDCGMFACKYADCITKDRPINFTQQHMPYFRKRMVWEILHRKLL
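Test system: recombinant human SENP1 catalytic domain, His6-tagged / Medium: pH 8 Tris buffer with EDTA, NaCl, BME, BSA, NP40, catalase / Also added: SUMO1 FRET substrate flanked by Cypet and Ypet, 25 nM / Times: 50 min reaction at room temperature / Signal: FRET, CFP and YFP emission / Control set: no-enzyme low control and enzyme-plus-DMSO high control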
SENP7 inh: SENP7 protease inhibitors, primary screen, biochemical, luminescence, uHTS. recombinant SENP7, Z-RLRGG-aminoluciferin luminescence, 40 min. Sentrin-specific protease 7 (Homo sapiens), Q9BQF6. 330,000 compounds, 1.5% hits. inhibition, % at 5 µM;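 active = inhibition above about 50% at the single test dose, limit read from the data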
SENP8 block-1: human SENP8 protease inhibitors, primary screen, biochemical, fluorescence, Nedd8 protein substrate, uHTS | Sentrin-specific protease 8 (Homo sapiens), Q96LD8 | inhibition, % at 20 µM | 360,000 compounds, 0.64% hits | AID 602440, 2012 | recombinant SENP8; in the data active = inhibition mostly above about 40%, no sharp cut-off; inactive = mostly below about 27%
Target sequence (Q96LD8 whole entry, looked up): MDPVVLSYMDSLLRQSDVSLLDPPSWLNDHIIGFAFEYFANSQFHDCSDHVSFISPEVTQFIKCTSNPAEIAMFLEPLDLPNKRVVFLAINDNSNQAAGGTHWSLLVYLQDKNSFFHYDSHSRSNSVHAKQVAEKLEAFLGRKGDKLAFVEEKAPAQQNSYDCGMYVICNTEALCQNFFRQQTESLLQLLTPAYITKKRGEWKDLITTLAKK
SENP8 block-2: SENP8 protease inhibitors, primary screen, biochemical, luminescence; inhibition, % at 10 µM; 330,000 compounds, 1.2% hits; purified SENP8, Z-RLRGG-aminoluciferin cleavage; Sentrin-specific protease 8 (Homo sapiens), Q96LD8; AID 2540, 2010; in the data active = inhibition above about 50%
Platelet DG rel: inhibitors of platelet dense granule secretion, primary screen, cell-based, MLPCN, human platelets. human platelet-rich plasma, SFLLRN dense granule ATP release, luminescence. inhibition, %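 (compounds screened at 7.5 µM in platelet-rich plasma)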. 300,000 compounds, 0.22% hits;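 active = mean replicate score, as percent of positive control, at or above 50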
SENP6 inh: SENP6 protease inhibitors, primary screen, biochemical, luminescence, uHTS. Recombinant SENP6 catalytic domain, aminoluciferin luminescence. Sentrin-specific protease 6 (Homo sapiens), Q9GZR1. inhibition, % at 10 µM. 330,000 compounds, 1.8% hits;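 active = inhibition above about 50% at the single tested dose, limit read from the data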
SENP8 conf: SENP8 protease inhibitors, retest, confirmation, biochemical, luminescence, single concentration. shares compounds with SENP7 inh. Recombinant SENP8, Z-RLRGG-aminoluciferin luminescence, 60 min. inhibition, % at 12.5 µM. 6,200 compounds, 40% hits. AID 488912, 2010;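 active = mean inhibition across replicates above about 50%, limit read from the data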
SENP6 conf: SENP6 protease inhibitors, confirmation, biochemical, luminescence, single concentration | recombinant SENP6, Z-RLRGG-aminoluciferin luminescence | 6,200 compounds, 58% hits | shares compounds with SENP7 inh | inhibition, % at 12.5 µM
SENP7 conf: SENP7 protease inhibitors, retest, confirmation, biochemical, luminescence, single concentration. 6,200 compounds, 69% hits. AID 488917, 2010. shares compounds with SENP7 inh. inhibition, % at 12.5 µM. recombinant SENP7, Z-RLRGG-aminoluciferin luminescence, 40 min
Casp3 SENP sel: caspase-3 protease inhibitors, confirmation, selectivity assay for SENP inhibitor project, biochemical, single concentration. shares compounds with SENP7 inh. purified caspase-3, Z-DEVD-aminoluciferin luminescence, 60 min. inhibition, % at 12.5 µM. 6,200 compounds, 60% hits;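 active = mean inhibition above about 50%, limit read from the data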
Luc interf: luminescence interference (SENP counter-screen) | shares compounds with SENP7 inh | Pre-incubated SENP8/Z-RLRGG-aminoluciferin, luciferase luminescence interference | inhibition, % at 12.5 µM | 6,200 compounds, 39% hits;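 active = mean inhibition above about 50% when retested at one dose, limit read from the data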
Numbers stand for hits.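 Rule for the calls, unless noted: active = mean inhibition above about 50% in the one-dose retest (limit read from the data); inactive = the rest.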

What do the screens show for `c1ccc(CCNc2nc(-c3ccccn3)cs2)cc1`?
SENP1 FRET inh: inactive; SENP7 inh: inactive; SENP8 block-1: inactive; SENP8 block-2: inactive; Platelet DG rel: inactive; SENP6 inh: 51.8; SENP8 conf: inactive; SENP6 conf: inactive; SENP7 conf: inactive; Casp3 SENP sel: inactive; Luc interf: inactive

How did COc1ccc(S(=O)(=O)N2CCC(C(=O)NCCC(=O)Nc3ccc(Cl)cc3)CC2)cc1 do in these assays?
SENP1 FRET inh: inactive; SENP7 inh: inactive; SENP8 block-1: inactive; SENP8 block-2: inactive; Platelet DG rel: inactive; SENP6 inh: inactive

Results for COC(CNC(=O)c1cccnc1)OC ?
SENP1 FRET inh: inactive; SENP7 inh: inactive; SENP8 block-1: inactive; SENP8 block-2: inactive; Platelet DG rel: inactive; SENP6 inh: inactive

How did CCn1c(CNc2ccc(OC)cc2)nnc1SCC(=O)N1CCCc2ccccc21 do in these assays?
SENP1 FRET inh: inactive; SENP7 inh: inactive; SENP8 block-1: inactive; SENP8 block-2: inactive; Platelet DG rel: inactive; SENP6 inh: inactive

How did Cc1ccc2nc(NC(=O)c3ccccn3)sc2c1 do in these assays?
SENP1 FRET inh: inactive; SENP7 inh: 96; SENP8 block-1: inactive; SENP8 block-2: 95; Platelet DG rel: inactive; SENP6 inh: 96; SENP8 conf: 58; SENP6 conf: 81; SENP7 conf: 93; Casp3 SENP sel: 84; Luc interf: inactive

Results for COc1cccc(NC(=S)NC(=O)Cc2ccccc2)c1 ?
SENP1 FRET inh: inactive; SENP7 inh: inactive; SENP8 block-1: inactive; SENP8 block-2: inactive; Platelet DG rel: inactive; SENP6 inh: inactive

How did CCCCn1c(NC(C)=O)c(C#N)c2nc3ccccc3nc21 do in these assays?
SENP1 FRET inh: inactive; SENP7 inh: 65.7; SENP8 block-1: inactive; SENP8 block-2: inactive; Platelet DG rel: inactive; SENP6 inh: 97.5; SENP8 conf: inactive; SENP6 conf: inactive; SENP7 conf: inactive; Casp3 SENP sel: inactive; Luc interf: inactive

What do the screens show for `O=S(=O)(c1ccc2nc(N3CCN(c4ccc(F)cc4)CC3)ccc2c1)N1CCCCC1`?
SENP1 FRET inh: inactive; SENP7 inh: inactive; SENP8 block-1: inactive; SENP8 block-2: inactive; Platelet DG rel: inactive; SENP6 inh: inactive

Results for Cc1cc(O)c(C=Nc2ccc(N3CCOCC3)cc2)c(C)c1Cl ?
SENP1 FRET inh: inactive; SENP7 inh: 82.2; SENP8 block-1: inactive; SENP8 block-2: inactive; Platelet DG rel: inactive; SENP6 inh: 56.5; SENP8 conf: inactive; SENP6 conf: inactive; SENP7 conf: inactive; Casp3 SENP sel: inactive; Luc interf: inactive
